From PMC5963734 (Neuron, 2018)

System: PSD-95 - α-actinin interaction
Assay: Competition of co-IP of α-actinin with PSD-95 from brain lysates
Design: species or system rat
Conditions: added to Triton X-100 brain lysate during IP of PSD-95; Figure 3D
Outline: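 Adult rat brain (1 g) homogenised on ice in buffer A (150 mM NaCl, 10 mM HEPES, 10 mM EDTA, 10 mM EGTA, pH 7.4) with protease inhibitors and 1% Triton X-100, then cleared at 250,000 × g for 30 min. Competitors added: PSD-95 peptide 1-13, GST-PSD-95 1-64, peptide 15-36, or Ca2+ plus CaM. Per IP, 1 mg protein, 1 μg PSD-95 antibody and protein G-Sepharose, 4 h at 4 °C; three washes.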

B1: GST-PSD-95 1-64 (N-term): GST fusion protein of the N-terminal 64 residues of PSD-95 (protein)
chain: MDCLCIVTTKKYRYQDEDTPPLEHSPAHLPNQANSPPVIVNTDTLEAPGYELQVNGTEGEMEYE
modifications: left off: GST, N-terminal, kept
- disruption of co-IP of α-actinin with PSD-95: disrupted
